From ChEMBL document CHEMBL4706633, “Design, Synthesis, and Biological Evaluation of a Series of Oxazolone Carboxamides as a Novel Class of Acid Ceramidase Inhibitors” (J Med Chem, 2020)
pIC50: −log10 of the molar value. Values after ≈ are worked out from the molar mass of the structure shown. Active and inactive are the calls of the source. The calls are words filed in the database; no cut-off is given here.

What was measured:
[1] = Half life in pH 7 0.01M PBS buffer at 2 uM by LC/MS-MS analysis; type: physicochemical
[2] = Half life in mouse plasma at 2 uM by LC/MS-MS analysis; type: ADME, cell-free
Outline: (§1)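 Kinetic aqueous solubility was measured in PBS, pH 7.4. Metabolic stability was measured as t1/2 in mouse plasma and mouse liver microsomes, with microsomal data also given as % compound remaining at 1 h. Values are means of at least two independent experiments, each in two technical replicates.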

[3] = Stability in mouse plasma at 2 uM after 120 mins by LC/MS-MS analysis; type: ADME, cell-free; conditions: read-out: Stabilty
[4] = Half life in mouse liver microsomes at 4.6 uM in presence of NADPH by LC/MS-MS analysis; type: ADME, Microsome; outline: as §1
[5] = Kinetic solubility in pH 7.4 PBS buffer at 250 uM incubated for 1 hr by UPLC/MS analysis; type: physicochemical; conditions: read-out: Kinetic_solubility; outline: as §1
Acid ceramidase [6] = target: T1, Acid ceramidase (Homo sapiens, UniProt Q13510); test: Inhibition of human acid ceramidase using Rbm14-12 fluorogenic substrate incubated for 1 hr by fluorescence assay; conditions: for pIC50: read-out: IC50
T1 sequence (Q13510 whole entry): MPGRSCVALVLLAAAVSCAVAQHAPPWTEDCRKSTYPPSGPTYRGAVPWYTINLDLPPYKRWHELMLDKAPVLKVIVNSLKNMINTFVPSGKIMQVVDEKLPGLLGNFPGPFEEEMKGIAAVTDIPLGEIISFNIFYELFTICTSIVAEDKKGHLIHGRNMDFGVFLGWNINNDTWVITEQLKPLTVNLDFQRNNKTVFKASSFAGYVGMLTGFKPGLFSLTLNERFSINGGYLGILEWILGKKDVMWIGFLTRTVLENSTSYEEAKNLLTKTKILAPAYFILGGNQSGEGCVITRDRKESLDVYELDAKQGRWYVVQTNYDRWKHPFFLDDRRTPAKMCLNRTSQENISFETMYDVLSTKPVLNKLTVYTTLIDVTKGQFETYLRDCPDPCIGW

[7] = Stability in mouse liver microsomes at 4.6 uM in presence of NADPH after 60 mins by LC/MS-MS analysis; type: ADME, Microsome; conditions: read-out: Stabilty; outline: as §1
Acid ceramidase [8] = target: T1, Acid ceramidase; test: Inhibition of acid ceramidase in human HL-60 cell lysates; type: subcellular
Acid ceramidase [9] = target: T1, Acid ceramidase; test: Inhibition of acid ceramidase in human HaCaT cell lysates; type: subcellular
[10] = target: T2, Acid ceramidase (Homo sapiens) (UniProt Q13510); test: Inhibition of human acid ceramidase at 1 to 10 uM using N-lauroyl ceramide incubated for 1 hr by LC/MS analysis; conditions: dose 1-10 µM
T2 sequence (whole entry): T1 sequence (Q13510 whole entry)

Acid ceramidase [11] = target: T1, Acid ceramidase; test: Inhibition of human acid ceramidase
[12] = target: T2, Acid ceramidase (Homo sapiens); test: Inhibition of human acid ceramidase at 10 uM using N-lauroyl ceramide incubated for 1 hr by LC/MS analysis relative to control
[13] = Half life in mouse plasma; type: ADME, cell-free; outline: as §1
[14] = target: T2, Acid ceramidase (Homo sapiens); test: Irreversible covalent inhibition of human acid ceramidase using N-lauroyl ceramide incubated for 1 hr by LC/MS analysis
[15] = target: T2, Acid ceramidase (Homo sapiens); test: Inhibition of acid ceramidase in human NCI-H460 cells at 25 uM relative to control; type: cell-based
Acid ceramidase [16] = target: T1, Acid ceramidase; test: Inhibition of acid ceramidase in human SK-OV-3 cell lysates; type: subcellular
[17] = target: T2, Acid ceramidase (Homo sapiens); test: Inhibition of human acid ceramidase using Rbm14-12 fluorogenic substrate incubated for 1 hr by fluorescence assay
[18] = target: T2, Acid ceramidase (Homo sapiens); test: Inhibition of human acid ceramidase at 5 uM using N-lauroyl ceramide incubated for 1 hr by LC/MS analysis relative to control

## O=C(NCCCCc1ccccc1)n1c(-c2ccccc2)coc1=O
[1]
  half-life at 2 µM: 0.167 h

## COc1cc(-c2cn(C(=O)NCCCCc3ccccc3)c(=O)o2)ccc1F
[2]
  t1/2: > 2 h
[3]
  remaining at 2 h, 2 µM: 64%
[4]
  t1/2: > 1 h
[5]
  solubility kinetic at 1 h, 250 µM: < 1 µM
Acid ceramidase [6]
  pIC50: 7.10
[7]
  remaining at 1 h, 4.6 µM: 74%

## CCCCCCCCCCCCCC(=O)N[C@H](C)[C@@H](O)c1ccccc1
Acid ceramidase [8]
  pIC50: < 3.30
Acid ceramidase [9]
  pIC50: 3.30

## O=C(NCCCCc1ccccc1)N1C[C@H](c2ccccc2)OC1=O
[10]
  inhibition: inactive

## O=C(OCCCCc1ccccc1)n1cc(-c2ccccc2)oc1=O
[10]
  inhibition: inactive

## N=C(N)Nc1ccc(CC(=O)Oc2ccc(-c3ccccc3)cc2)cc1
Acid ceramidase [11]
  pIC50: 4.28

## CN1CCC(c2cccc(-c3cn(C(=O)NCCCCc4ccccc4)c(=O)o3)c2)CC1
[2]
  t1/2: > 2 h
[3]
  remaining at 2 h, 2 µM: 73%
[4]
  t1/2: 0.5 h
[5]
  solubility kinetic at 1 h, 250 µM: 70 µM (≈ 30.3 µg/mL)
Acid ceramidase [6]
  pIC50: 6.82

## O=C(NCCCCc1ccccc1)n1cc(-c2nccs2)oc1=O
Acid ceramidase [6]
  pIC50: 7.23

## CCCCCCNC(=O)n1cc(F)c(=O)n(C(=O)OCC(C)C)c1=O
Acid ceramidase [11]
  pIC50: 8.11

## O=C(NCCCCc1ccccc1)N1C[C@@H](c2ccccc2)OC1=O
[10]
  inhibition: inactive

## COCCCNC(=O)n1cc(-c2ccccc2)oc1=O
[12]
  inhibition: 53%

## O=C(NCCCCc1ccccc1)n1cc(-c2cscn2)oc1=O
Acid ceramidase [6]
  pIC50: 7.36

## O=C(NCCCCc1ccccc1)n1cc(-c2ccccn2)oc1=O
[2]
  t1/2: 0.667 h
[4]
  t1/2: 0.167 h
[5]
  solubility kinetic at 1 h, 250 µM: < 1 µM
Acid ceramidase [6]
  pIC50: 7.60

## CN1CCC(c2cn(C(=O)NCCCCc3ccccc3)c(=O)o2)CC1
Acid ceramidase [6]
  pIC50: 5.85

## CCCCCCCCCCCCCCC[C@@H](O)[C@H](CO)NC(=O)CBr
Acid ceramidase [11]
  pIC50: 7.28

## CCCCCCNC(=O)n1nc(C)cc1C(F)(F)F
[13]
  half-life: 9 min
Acid ceramidase [11]
  pIC50: 7.85

## CC(C)CNC(=O)n1cc(-c2ccccc2)oc1=O
[2]
  t1/2: > 2 h
[3]
  remaining at 2 h, 2 µM: 70%
[4]
  t1/2: 0.833 h
[5]
  solubility kinetic at 1 h, 250 µM: < 1 µM
Acid ceramidase [6]
  pIC50: 5.77

## CCC(C)NC(=O)n1cc(-c2ccccc2)oc1=O (racemic)
[12]
  inhibition: 21%

## COc1ccc(-c2cn(C(=O)NCCCCc3ccccc3)c(=O)o2)cc1
Acid ceramidase [6]
  pIC50: 6.40

## O=C(NCCCCc1ccccc1)n1cc(-c2ccc(Cl)cc2)oc1=O
Acid ceramidase [6]
  pIC50: 7.08

## CCCCCCCCCCCCCC(=O)NCC(O)c1ccccc1 (centres undefined)
Acid ceramidase [11]
  pIC50: 5.89

## CN1CCC(c2cc(F)ccc2-c2cn(C(=O)NCCCCc3ccccc3)c(=O)o2)CC1
[2]
  t1/2: > 2 h
[3]
  remaining at 2 h, 2 µM: 54%
[4]
  t1/2: > 1 h
[5]
  solubility kinetic at 1 h, 250 µM: 60 µM (≈ 27.1 µg/mL)
Acid ceramidase [6]
  pIC50: 6.47
[7]
  remaining at 1 h, 4.6 µM: 51%

## CCCCCCCC/C=C\CCCCCCCC(=O)NCCO [OLEOYLETHANOLAMIDE]
Acid ceramidase [11]
  pIC50: 3.30

## O=C(NCCCCc1ccccc1)n1cc(-c2cnc3ccccc3n2)oc1=O
Acid ceramidase [6]
  pIC50: 7.43

## O=C(NCCCCc1ccccc1)n1cc(-c2ccncc2)oc1=O
[2]
  t1/2: 0.5 h
[4]
  t1/2: > 1 h
[5]
  solubility kinetic at 1 h, 250 µM: < 1 µM
Acid ceramidase [6]
  pIC50: 7.74
[7]
  remaining at 1 h, 4.6 µM: 75%

## CCOCCNC(=O)n1cc(-c2ccccc2)oc1=O
[2]
  t1/2: 1.33 h
[4]
  t1/2: < 0.083 h
[5]
  solubility kinetic at 1 h, 250 µM: 20 µM (≈ 5.53 µg/mL)
Acid ceramidase [6]
  pIC50: 5.69

## COc1cccc(-c2cn(C(=O)NCCCCc3ccccc3)c(=O)o2)c1
[2]
  t1/2: > 2 h
[3]
  remaining at 2 h, 2 µM: 64%
[4]
  t1/2: 0.5 h
[5]
  solubility kinetic at 1 h, 250 µM: < 1 µM
Acid ceramidase [6]
  pIC50: 6.47

## O=C(NCCCCc1ccccc1)n1cc(-c2ccccc2)oc1=O
[14]
  inhibition: Dose-dependent effect
[2]
  t1/2: < 0.083 h
[4]
  t1/2: 0.667 h
[1]
  half-life at 2 µM: > 12 h
[5]
  solubility kinetic at 1 h, 250 µM: < 1 µM
Acid ceramidase [6]
  pIC50: 7.05

## Cc1c(-c2ccccc2)oc(=O)n1C(=O)NCCCCc1ccccc1
Acid ceramidase [6]
  pIC50: 7.16

## Cn1nc(-c2cn(C(=O)NCCCCc3ccccc3)c(=O)o2)c2ccccc21
Acid ceramidase [6]
  pIC50: 7.04

## COc1ccc(/C=C/C(=O)c2c(-c3ccccc3)c3ccccc3[nH]c2=O)cc1
[15]
  inhibition: 44%
Acid ceramidase [16]
  pIC50: 4.55
Acid ceramidase [11]
  pIC50: 4.55

## CCCCCNC(=O)n1cc(-c2ccccc2)oc1=O
[2]
  t1/2: > 2 h
[3]
  remaining at 2 h, 2 µM: 60%
[4]
  t1/2: < 0.083 h
[5]
  solubility kinetic at 1 h, 250 µM: < 1 µM
Acid ceramidase [6]
  pIC50: 7.41

## CN(CCCCc1ccccc1)C(=O)n1cc(-c2ccccc2)oc1=O
[10]
  inhibition: inactive

## CN1CCC(c2cc(F)ccc2-c2c[nH]c(=O)o2)CC1
[17]
  inhibition: inactive

## CCCCCNC(=O)n1c(-c2ccccc2)coc1=O
Acid ceramidase [6]
  pIC50: 7.60

## O=C(Nc1ccccc1)n1cc(-c2ccccc2)oc1=O
[18]
  inhibition: 20%

## COc1ccccc1-c1cn(C(=O)NCCCCc2ccccc2)c(=O)o1
Acid ceramidase [6]
  pIC50: 6.75

## CC(C)CNC(=O)n1cc(-c2ccc(F)c(C3CCN(C)CC3)c2)oc1=O
[12]
  inhibition: 26%

## CCCCCNC(=O)n1cc(-c2ccc(F)c(C3CCN(C)CC3)c2)oc1=O
Acid ceramidase [6]
  pIC50: 5.72

## Cc1oc(=O)n(C(=O)NCCCCc2ccccc2)c1-c1ccccc1
Acid ceramidase [6]
  pIC50: 7.38

## CN1CCC(c2cc(-c3cn(C(=O)NCCCCc4ccccc4)c(=O)o3)ccc2F)CC1
[2]
  t1/2: > 2 h
[3]
  remaining at 2 h, 2 µM: 80%
[4]
  t1/2: > 1 h
[5]
  solubility kinetic at 1 h, 250 µM: 30 µM (≈ 13.5 µg/mL)
Acid ceramidase [6]
  pIC50: 6.47
[7]
  remaining at 1 h, 4.6 µM: 70%

## O=c1[nH]cc(-c2ccccc2)o1
Acid ceramidase [6]
  IC50: Not Active

## CCCCCCNC(=O)n1cc(Cl)c(=O)n(C(=O)OCC(C)C)c1=O
Acid ceramidase [11]
  pIC50: 7.89

## O=C(NCCCCc1ccccc1)n1cc(-c2cnccn2)oc1=O
[2]
  t1/2: 0.667 h
[4]
  t1/2: 1 h
[5]
  solubility kinetic at 1 h, 250 µM: < 1 µM
Acid ceramidase [6]
  pIC50: 7.49

## O=C(CCCCCc1ccccc1)n1cc(-c2ccccc2)oc1=O
[10]
  inhibition: inactive

## O=C(NCCCCc1ccccc1)n1cc(-c2ccc(F)cc2)oc1=O
[2]
  t1/2: 1.5 h
[4]
  t1/2: 1 h
[5]
  solubility kinetic at 1 h, 250 µM: < 1 µM
Acid ceramidase [6]
  pIC50: 6.73

## O=C(NCCCCc1ccccc1)n1c(-c2ccc(Cl)cc2)coc1=O
Acid ceramidase [6]
  pIC50: 8.30

## O=C(NCCCCc1ccccc1)n1cc(-c2cccnc2)oc1=O
[2]
  t1/2: 1 h
[4]
  t1/2: > 1 h
[5]
  solubility kinetic at 1 h, 250 µM: < 1 µM
Acid ceramidase [6]
  pIC50: 7.15
[7]
  remaining at 1 h, 4.6 µM: 55%

## CC(C)CNC(=O)n1cc(-c2ccc(F)cc2C2CCN(C)CC2)oc1=O
[12]
  inhibition: 38%
